This is an account of results in ChEMBL document CHEMBL1157510, “Bioactive cembrane diterpenoids of Anisomeles indica” (J Nat Prod, 2008).

In experiment [1] the test system is A549. The experiment in a line: Cytotoxicity against human A549 cells after 3 days by MTT assay. The following applies: for IC50: A549, 72 h. The format is functional, cell-based. In a few lines:
(§1)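 Freshly trypsinized cells were seeded at 5000-10 000 per well, and compounds were added from DMSO stocks. After 3 days of culture, attached cells were given MTT (0.5 mg/mL, 1 h) and then solubilized in DMSO. Absorbance was read at 550 nm. IC50 is the concentration that cut cell growth by 50%. Values are the mean of two to three separate experiments, each in triplicate.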

Experiment [2] has as its system HepG2. Description: Cytotoxicity against human HepG2 cells after 3 days by MTT assay. In kind it is functional, cell-based. The following applies: for IC50: HepG2, 72 h. In a few lines:
as §1
For orientation: Tetrazolium assays rely on reduction of a dye to a coloured formazan, in cell work by metabolically active cells.

The test system of experiment [3] is MDA-MB-231. The experiment in a line: Cytotoxicity against human MDA-MB-231 cells after 3 days by MTT assay. The following applies: for IC50: MDA-MB-231, 72 h. The format is functional, cell-based. In a few lines:
as §1

The test system of experiment [4] is MCF7. Description: Cytotoxicity against human MCF7 cells after 3 days by MTT assay. The format is functional, cell-based. The following applies: for IC50: MCF7, 72 h. Summed up: as §1
In experiment [5] the test system is Platelet. The experiment in a line: Inhibition of thrombin-induced human platelet aggregation by light transmission aggregometer. In kind it is functional, cell-based. In a few lines:
(§2)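 Human platelet suspension was preincubated with DMSO or compound at 37 °C for 3 min, stirring at 1200 rpm, before the activator was added. Aggregation was followed turbidimetrically in a light-transmission aggregometer.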

Experiment [6] relates to Platelet. Description: Inhibition of collagen-induced human platelet aggregation by light transmission aggregometer. The format is functional, cell-based. Summed up: as §2
For experiment [7], the system named is Hep 3B2. Description: (§3) Cytotoxicity against human Hep3B cells after 3 days by MTT assay. The format is functional, cell-based. In a few lines:
as §1

A short description of experiment [8]: as §3. In kind it is functional, cell-based, Hep 3B2. The following applies: 72 h. In a few lines: as §1

The source made the active and inactive calls. No cut-off for these calls is given here.

Regarding `C=C1C(=O)O[C@H]2/C=C(\C)C[C@@H]3C=C(CC[C@@H](OO)C(=C)CC[C@H]12)C(=O)O3`, the result in experiment [1], in experiment [2], in experiment [3], in experiment [4], in experiment [5] and in experiment [6] was inactive. The result in experiment [7] was inactive.

Take `C=C1C(=O)O[C@H]2/C=C(\C)C[C@@H]3C=C(CC[C@H]4O[C@@]4(C)CC[C@H]12)C(=O)O3`: the IC50 (usually the point on the concentration scale where inhibition reaches its midpoint) in experiment [1] was 8.8 µM; in experiment [2], 10 µM; in experiment [3], > 10 µM; in experiment [4] it was > 10 µM; in experiment [5] it was 4.8 µM; in experiment [6] it was > 100 µM. The compound further registered an IC50 in experiment [8] of 9.3 µM.

`C=C1CC[C@@H]2C(=C)C(=O)O[C@H]2/C=C(\C)C[C@@H]2C=C(CC[C@H]1O)C(=O)O2`: the outcome in experiment [1], in experiment [2], in experiment [3], in experiment [4] and in experiment [7] was inactive. Besides, the IC50 in experiment [5] was > 100 µM; in experiment [6] it was 41.9 µM.

Regarding `C=C1C(=O)O[C@H]2/C=C(\C)C[C@@H]3C=C(C/C=C/[C@@](C)(O)CC[C@H]12)C(=O)O3`, the concentration for half-maximal inhibition (IC50) in experiment [1] is 9.9 µM; in experiment [2] it was 10 µM; in experiment [3], > 10 µM; in experiment [4], > 10 µM; in experiment [5] it was 20 µM; in experiment [6], > 100 µM. For the same compound, the IC50 in experiment [8] was > 10 µM.

Regarding `C=C1C(=O)O[C@H]2/C=C(\C)C[C@@H]3C=C(CC/C=C(\C)CC[C@H]12)C(=O)O3`, the IC50 in experiment [1] was 9.6 µM; in experiment [2] it was 10 µM; in experiment [3] it was 9.5 µM; in experiment [4] it was 9.5 µM; in experiment [5], > 100 µM; in experiment [6] it was 19.7 µM. For the same compound, in experiment [8], the half-inhibitory concentration (IC50) is 7.4 µM.

Regarding `C=C1CC[C@H]2C(=C)C(=O)O[C@@H]2/C=C(\C)C[C@H]2C=C(CCC1=O)C(=O)O2`, the IC50 was > 10 µM in experiment [1]; 10 µM in experiment [2]; 9.8 µM in experiment [3]; > 10 µM in experiment [4]; > 10 µM in experiment [8]. The outcome in experiment [5] and in experiment [6] was inactive.

In the case of `COc1cccc2c1C(=O)c1c(O)c3c(c(O)c1C2=O)C[C@@](O)(C(=O)CO)C[C@@H]3O[C@H]1C[C@H](N)[C@H](O)[C@H](C)O1` [DOXORUBICIN], the IC50 was determined as 0.4 µM in experiment [1], 0.82 µM in experiment [2], 0.07 µM in experiment [3] and 0.48 µM in experiment [8].

As for `CC(=O)Oc1ccccc1C(=O)O` [ASPIRIN], the IC50 in experiment [5] is > 100 µM; in experiment [6], 153 µM.

Regarding `C=C1C(=O)O[C@H]2/C=C(\C)C[C@@H]3C=C(C/C=C/[C@@](C)(OO)CC[C@H]12)C(=O)O3`, the outcome in experiment [1], in experiment [2], in experiment [3], in experiment [4] and in experiment [7] was inactive. Also, the figures for the IC50 in experiment [5] and in experiment [6] were 11.9 µM and > 100 µM, respectively.
